Measurements collected from several papers.
Lines come from different studies, so protocols differ.
Cell line: HeLa
Observed: cell growth or viability

SMILES | technique | time | IC50
COc1cc(C(=O)Nc2cc(OCCN3CCCC3)c3ccccc3n2)nc(C(=O)Nc2cc(OCCN3CCCC3)c3ccccc3n2)c1 | ATP luminescence | 72 h | 3.9 µM
COc1ccc(-c2cc(=O)c3c(OC)cc(OC)cc3o2)cc1 | MTT | 48 h | 33 µM
COc1ccc(OC)c(-c2c(C(=O)c3cc(OC)c(OC)c(OC)c3)sc3ccccc23)c1 | MTT | 72 h | > 10 µM
Cc1ccc(C#CC#Cc2ccc(C)cc2)cc1 | MTT | 24 h | 70.5 µg/mL
COc1cc(OC)cc(C(=O)c2cc3c(-c4ccccc4)c(O)ccc3o2)c1 |  |  | 15 µM
CC1(C)SC2C(NC(=O)C(NC(=O)C3=C(O)C(c4ccccc4)NC3=O)c3ccccc3)C(=O)N2C1C(=O)O (stereo not drawn) | ATP luminescence | 48 h | 47.6 µg/mL
OCCCC#CC#CCCCO | MTT | 24 h | 39.3 µg/mL
NCCOc1cc(C(=O)Nc2cc(OCCN)c3ccccc3n2)nc(C(=O)Nc2cc(OCCN)c3ccccc3n2)c1 | ATP luminescence | 72 h | 2.5 µM
CC1(C)SC2C(NC(=O)C(NC(=O)C3=C(O)C(Cc4ccc([N+](=O)[O-])cc4)NC3=O)c3ccccc3)C(=O)N2C1C(=O)O (stereo not drawn) | ATP luminescence | 48 h | 133 µg/mL
COC(=O)CN=c1scc(-c2ccccc2)n1-c1ccccc1[N+](=O)[O-] | MTT |  | 6.02 µM
Cc1ccc2c(Cl)cc(Cl)c(O)c2n1 | MTT | 48 h | > 100 µM
COc1ccccc1C(=O)c1cc2c(-c3ccccc3)c(OC)ccc2o1 |  |  | > 50 µM
C#CCOc1ccc(C(=O)c2ccc(-c3cccc(NC(=O)CCc4cccc5c4B(O)OC5)c3)cc2)cc1 | ATP luminescence | 72 h | 4.4 µM
COc1nc(OCc2cccc(-c3ccccc3)c2C)ccc1CNCCNC(C)=O | MTT |  | 3.6 µM
COc1cc(C)c(-c2c(C)cc(OC)c3c(=O)cc(-c4ccccc4Br)oc23)c2oc(-c3ccccc3Br)cc(=O)c12 | MTT | 48 h | 18.5 µM
CC1(C)S[C@@H]2[C@H](NC(=O)[C@H](N)c3ccccc3)C(=O)N2[C@H]1C(=O)O | ATP luminescence | 48 h | 72.7 µg/mL
COc1cc(C)cc2oc(-c3ccc(Br)cc3)cc(=O)c12 | MTT | 48 h | > 100 µM
COc1c2c(cc3c1OCO3)[C@]13C=C[C@H](OC)C[C@H]1N(C2)C[C@H]3OC(=O)c1cccc(C)c1 | WST-1 | 48 h | > 10 µM
COC(=O)CN=c1scc(-c2ccccc2)n1-c1ccccc1OC | MTT | 72 h | 2.97 µM
O=C(O)CN1c2ccccc2Sc2ccccc21 | MTS |  | 13.2 µM
CN(C)CCCOc1cc(NC(=O)c2cc(Cl)cc(C(=O)Nc3cc(OCCCN(C)C)c4ccccc4n3)n2)nc2ccccc12 | ATP luminescence | 72 h | 1.6 µM
COc1cc(OC)c2c(=O)cc(-c3ccccc3)oc2c1-c1c(OC)cc(OC)c2c(=O)cc(-c3ccccc3)oc12 | MTT | 48 h | 22.1 µM
NCCOc1cc(C(=O)Nc2cc(OCCN3CCCC3)c3ccccc3n2)nc(C(=O)Nc2cc(OCCN3CCCC3)c3ccccc3n2)c1 | ATP luminescence | 72 h | 0.3 µM

SMILES | technique | time | IC50
COc1cccc(C(=O)O[C@@H]2CN3Cc4c(cc5c(c4OC)OCO5)[C@@]24C=C[C@H](OC)C[C@@H]34)c1 | WST-1 | 48 h | > 10 µM
NCCCOc1cc(NC(=O)c2cc(OCc3c[nH]nn3)cc(C(=O)Nc3cc(OCCCN)c4ccccc4n3)n2)nc2ccccc12 | ATP luminescence | 72 h | > 40 µM
CC(C)(C)Oc1ccc(CC2NC(=O)C(C(=O)NC(C(=O)NC3C(=O)N4C3SC(C)(C)C4C(=O)O)c3ccccc3)=C2O)cc1 (stereo not drawn) | ATP luminescence | 48 h | 59.3 µg/mL
COc1ccc(-c2cc(=O)c3c(OC)cc(C)c(-c4c(C)cc(OC)c5c(=O)cc(-c6ccc(OC)cc6)oc45)c3o2)cc1 | MTT | 48 h | 41.4 µM
Clc1ccnc2c1ccc1c(Cl)ccnc12 | MTT | 48 h | > 50 µM
CC(=O)O[C@H](C)C(=O)CCCCC[C@@H]1NC(=O)[C@H]2CCCN2C(=O)[C@H](Cc2ccccc2)NC(=O)C(C)(C)NC1=O | XTT |  | 0.119 µM
CC(=O)O[C@H]1C(=O)[C@@]2(C)[C@H]([C@H](OC(=O)c3ccccc3)[C@]3(O)C[C@H](OC(=O)[C@H](O)[C@@H](NC(=O)c4ccccc4)c4ccccc4)C(C)=C1C3(C)C)[C@]1(OC(C)=O)CO[C@@H]1C[C@@H]2O | MTT | 72 h | < 2 µM
COC1=C2C[C@@H](C)C[C@H](OC)[C@H](O)[C@@H](C)/C=C(\C)[C@H](OC(N)=O)[C@@H](OC)/C=C\C=C(/C)C(=O)NC(=CC1=O)C2=O | MTT |  | 0.651 µM
Nc1ccc(C#CC#Cc2ccc(N)cc2)cc1 | MTT | 24 h | 91.2 µg/mL
CN(C)CCCOc1cc(NC(=O)c2cccc(C(=O)Nc3cc(OCCCN(C)C)c4ccccc4n3)n2)nc2ccccc12 | ATP luminescence | 72 h | 3 µM
CC(C)C1NC(=O)C(C(=O)NC(C(=O)NC2C(=O)N3C2SC(C)(C)C3C(=O)O)c2ccccc2)=C1O (stereo not drawn) | ATP luminescence | 48 h | 59 µg/mL
C(C#CCC1CCCCC1)#CCC1CCCCC1 | MTT | 24 h | 117 µg/mL
Cc1ccc2c(Br)cc(Br)c(O)c2n1 | MTT | 48 h | > 150 µM
CC1CS(=O)(=O)CCN1/N=C/c1ccc([N+](=O)[O-])o1 (stereo not drawn) |  |  | 43 µM
CC(=O)c1ccc(-c2cccc(NC(=O)CCc3cccc4c3B(O)OC4)c2)cc1 | ATP luminescence |  | 1.27 µM
CC1(C)CC[C@]2(C(=O)O)CC[C@]3(C)C(=CC[C@@H]4[C@@]5(C)CC[C@H](O)C(C)(C)[C@@H]5CC[C@]43C)[C@@H]2C1 | MTT | 48 h | 34.8 µM
COc1cc(C)cc2oc(-c3cccc(Br)c3)cc(=O)c12 | MTT | 48 h | 32.9 µM
C[C@@H](O)C(=O)CCCCC[C@@H]1NC(=O)[C@H]2CCCN2C(=O)[C@H](Cc2ccccc2)NC(=O)C(C)(C)NC1=O | XTT |  | 0.17 µM
COc1cc(C)c(-c2c(C)cc(OC)c3c(=O)cc(-c4ccc(C(F)(F)F)cc4)oc23)c2oc(-c3ccc(C(F)(F)F)cc3)cc(=O)c12 | MTT | 48 h | > 100 µM
COc1ccccc1C(=O)c1cc2c(-c3ccccc3)c(O)ccc2o1 |  |  | 24 µM
O=C(CCc1cccc2c1B(O)OC2)Nc1ccc(-c2ccccc2)cc1 | ATP luminescence | 72 h | > 31.6 µM
COc1ccc(-c2cc(=O)c3c(OC)cc(C)cc3o2)cc1 | MTT | 48 h | 28.4 µM
